{
  "source": "paper PMC248471",
  "about": "(Biological Procedures Online, 2003)",
  "key": {"[1]": {"molecular_target": "T1, recombinant human HSP72 (Homo sapiens, UniProt P0DMV8)", "T1 sequence (P0DMV8 whole entry)": "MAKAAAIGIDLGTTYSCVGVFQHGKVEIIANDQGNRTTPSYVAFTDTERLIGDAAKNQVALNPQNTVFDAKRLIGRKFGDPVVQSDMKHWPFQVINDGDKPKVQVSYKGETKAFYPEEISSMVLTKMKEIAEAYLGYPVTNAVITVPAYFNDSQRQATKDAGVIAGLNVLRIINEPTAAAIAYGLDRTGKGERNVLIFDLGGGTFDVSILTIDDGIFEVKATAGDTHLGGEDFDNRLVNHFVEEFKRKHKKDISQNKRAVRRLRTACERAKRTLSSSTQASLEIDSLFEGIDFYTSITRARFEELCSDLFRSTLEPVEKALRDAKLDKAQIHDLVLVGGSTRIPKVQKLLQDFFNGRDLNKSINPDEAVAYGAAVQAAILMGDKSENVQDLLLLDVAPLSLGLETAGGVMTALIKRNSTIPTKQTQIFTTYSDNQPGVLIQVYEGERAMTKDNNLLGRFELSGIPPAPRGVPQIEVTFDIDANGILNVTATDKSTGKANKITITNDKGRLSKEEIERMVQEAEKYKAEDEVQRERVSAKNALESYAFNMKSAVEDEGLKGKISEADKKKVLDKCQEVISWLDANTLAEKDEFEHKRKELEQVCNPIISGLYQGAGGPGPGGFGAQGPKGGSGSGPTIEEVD", "test": "BIAcore SPR peptide binding to high-density immobilized HSP72", "conditions": "for binding to HSP72 (sensorgram pattern): 1 mM peptide, high HSP72 immobilization density (20,000 RU), data not shown, see reference [15]"}, "[2]": {"molecular_target": "T1, recombinant human HSP72", "test": "BIAcore SPR kinetic analysis of peptide binding to immobilized HSP72", "conditions": "pH 7.4, read-out: ka (on rate)", "in_short": "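Recombinant human HSP72 dialysed into 10 mM sodium acetate pH 5.0 and covalently coupled to a CM5 chip at about 10,000 RU. Peptides were dissolved in running buffer (HBS-P pH 7.4, 2.5 mM Mg acetate, 2.5 mM ATP) and injected at 25 to 200 μM. Sensorgrams were reference-channel subtracted without regeneration, then globally fitted to a 1:1 Langmuir model and judged by Chi2 and residuals.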"}, "[3]": {"system": "MV RNP (parent Ed-MV and 4D variant)", "assay_type": "cell-based, measles virus", "conditions": "recombinant virus with 4D-substituted motif; unpublished data"}, "[4]": {"system": "CDV transcription and genome replication", "test": "CDV viral transcription and genome replication, HSP72 responsiveness", "assay_type": "cell-based, canine distemper virus (Onderstepoort strain)", "conditions": "Onderstepoort CDV N protein (YSDKELL); unpublished observation"}, "[5]": {"system": "MV transcription and genomic replication", "conditions": "ref [15], cited from earlier work"}, "[6]": {"system": "viral RNP transcriptional activity", "conditions": "ATP-dependent association with CDV and MV RNP; ref [10]-[13]; cited from earlier work"}, "[7]": {"system": "IgG", "test": "BIAcore SPR peptide binding to irrelevant ligand", "conditions": "irrelevant ligand IgG immobilized; data not shown, see reference [15]"}, "[8]": {"system": "MV RNP-HSP72 interaction", "test": "Peptide competitive inhibition of MV RNP-HSP72 interaction", "assay_type": "binding, human HSP72; measles virus RNP"}},
  "note": "Where two headings read alike, the source gives them in different places. No end group written: not given here.",
  "data": [
    {"compound": "CC[C@H](C)[C@H](NC(=O)[C@@H]1CCCN1C(=O)[C@@H](NC(=O)[C@H](CC(=O)O)NC(=O)[C@@H](NC(=O)[C@@H](N)CC(=O)O)[C@@H](C)O)[C@@H](C)O)C(=O)N[C@H](C(=O)N[C@@H](Cc1ccc(O)cc1)C(=O)N[C@@H](CC(N)=O)C(=O)N[C@@H](CC(=O)O)C(=O)N[C@@H](CCCNC(=N)N)C(=O)N[C@@H](CC(N)=O)C(=O)N[C@@H](CC(C)C)C(=O)N[C@@H](CC(C)C)C(=O)N[C@@H](CC(=O)O)C(=O)O)C(C)C", "note": "[N, DTDTPIVYNDRNLLD]", "values": [
      {"measurement": "dissociation rate from HSP72, faster in 2.5 mM than in 0.1 mM ATP", "setting": "[1]; 400 μM N peptide, 20,000 RU HSP72, HBS-P, 2.5 mM magnesium acetate", "value": 3, "unit": "times"},
      {"measurement": "kon", "setting": "[2]", "value": 357, "unit": "M⁻¹ s⁻¹"}
    ]},
    {"compound": "DTDTPIVYNDRDLLD [Peptide N4D, DTDTPIVYNDRDLLD]", "values": [
      {"measurement": "kon", "setting": "[2]", "value": 7, "unit": "M⁻¹ s⁻¹"}
    ]},
    {"compound": "DTDTPIVYNDRDPLD [Peptide N3P4D, DTDTPIVYNDRDPLD]", "values": [
      {"measurement": "kon", "setting": "[2]", "value": 14, "unit": "M⁻¹ s⁻¹"}
    ]},
    {"compound": "HSP72: 72 kDa heat shock protein; major inducible member of the 70kDa family", "values": [
      {"measurement": "functional HSP72 responsiveness of 4D virus variant", "setting": "[3]", "value": "loss of functional HSP72 responsiveness"},
      {"measurement": "HSP72 responsiveness in viral transcription and genome replication", "setting": "[4]", "value": "retains HSP72 responsiveness"},
      {"measurement": "stimulation of viral transcriptional activity (CAT reporter)", "setting": "[5]; HSP72 added by transfection, wild type MV N", "value": "2-3 fold"},
      {"measurement": "response to HSP72 supplementation (CAT reporter)", "setting": "[5]; N protein with C-terminal 3P4D substitutions", "value": "lack a response"},
      {"measurement": "response to HSP72 supplementation (CAT reporter)", "setting": "[5]; N protein with C-terminal 4D substitution", "value": "lack a response"},
      {"measurement": "effect of HSP72 association on RNP", "setting": "[6]", "value": "increased RNP transcriptional activity"}
    ]},
    {"compound": "STSRHKKLMFKTEGP [p53]", "values": [
      {"measurement": "binding to HSP72 (sensorgram pattern)", "setting": "[1]", "value": "progressive rise in signal observed over time"},
      {"measurement": "signal over bulk shift on IgG", "setting": "[7]", "value": "signal over bulk shift was not observed"}
    ]},
    {"compound": "YGSLPQKAQRPQDEN [MBP]", "values": [
      {"measurement": "inhibition of RNP binding to HSP72", "setting": "[8]; 400 μM peptide, MV RNP representing 1 nM N protein, maximal sensorgram response", "value": 18, "unit": "%"},
      {"measurement": "level of inhibition of RNP-HSP72 binding, comparison", "setting": "[8]; 400 mM (so in the source) MBP peptide vs 5 μM N peptide", "value": "comparable to that using only 5 μM N peptide"},
      {"measurement": "binding to HSP72 (sensorgram pattern)", "setting": "[1]", "value": "identical sensorgrams were obtained with 1 mM peptide solution and flow channels containing no ligand or flow channels containing either HSP72 or irrelevant protein (i.e., IgG) as ligand"}
    ]}
  ]
}
